MEKK2 WT-MEK5: modulators of MEK5 binding to wildtype MEKK2, primary screen, biochemical, multiplex bead flow cytometry, Alexa488-MEK5. Mitogen-activated protein kinase kinase kinase 2 (Homo sapiens), Q9Y2U5. Alexa488-MEK5 binding to MEKK2 WT; actives lie on both sides. binding response (% of control), % at 10 µM. actives 1.1% (n = 290,000); in the data active means binding response below about 67% or above about 130%
MEKK2 mut-MEK5: MEK5 binding signal on mutant MEKK2 PB1, primary screen, biochemical, multiplex bead flow cytometry, Alexa488-MEK5; Alexa488-MEK5 binding to MEKK2 mutant; AID 1530, 2009; actives 0.35% (n = 290,000); percent response, % at 10 µM; in the data active means percent response above about 24%, passing the limit was not always enough
MEKK3 PB1 HTS: modulators of MEKK3-MEK5 PB1 binding, primary screen, biochemical, wildtype MEKK3, multiplex bead flow cytometry, Alexa488-MEK5. Mitogen-activated protein kinase kinase kinase 3 (Homo sapiens), Q99759. bead-based flow cytometry, Alexa488-MEK5 binding to MEKK3; actives lie on both sides; 0 = blocked by unlabeled MEK5, 100 = vehicle. binding response (% of control), % at 10 µM. actives 1.4% (n = 290,000). AID 1529, 2009;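 active means binding response more than 3 SD above or below the average of its plate-row segment, actives on both sides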;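 further: Alexa488 bead fluorescence after subtracting the streptavidin-only scavenger bead signal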
Target sequence (Q99759 whole entry, looked up): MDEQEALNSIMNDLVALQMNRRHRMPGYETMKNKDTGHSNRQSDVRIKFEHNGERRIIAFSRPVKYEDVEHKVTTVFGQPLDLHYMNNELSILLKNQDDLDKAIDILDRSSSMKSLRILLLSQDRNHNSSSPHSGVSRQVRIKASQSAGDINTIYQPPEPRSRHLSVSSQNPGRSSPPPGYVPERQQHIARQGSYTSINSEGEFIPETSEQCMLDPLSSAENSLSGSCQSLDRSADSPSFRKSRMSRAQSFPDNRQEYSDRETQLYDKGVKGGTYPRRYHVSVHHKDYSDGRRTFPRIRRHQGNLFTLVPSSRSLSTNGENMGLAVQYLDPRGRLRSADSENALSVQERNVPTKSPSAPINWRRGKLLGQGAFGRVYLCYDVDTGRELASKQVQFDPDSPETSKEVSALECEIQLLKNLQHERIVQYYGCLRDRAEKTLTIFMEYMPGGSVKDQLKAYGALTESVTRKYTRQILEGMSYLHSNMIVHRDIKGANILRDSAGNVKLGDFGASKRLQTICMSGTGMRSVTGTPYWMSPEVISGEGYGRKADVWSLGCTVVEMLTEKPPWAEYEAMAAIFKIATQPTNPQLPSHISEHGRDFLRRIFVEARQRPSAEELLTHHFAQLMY
Arr AP2 block: inhibitors of beta-arrestin/AP2 binding, primary screen, biochemical, GPCR trafficking, flow cytometry. inhibition, % at 10 µM. actives 0.31% (n = 340,000). FITC-arrestin peptide / GST-AP2 beads; AP2 beta2 appendage carries R879A mutation. AID 504490, 2011;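 active means inhibition above a set limit, near 3 SD of compounds lacking own fluorescence, cut at about 54% in these data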;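 further: plate controls were DMSO wells for no effect and 5 µM unlabelled arrestin peptide for full effect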
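System: GST-AP2 R879A glutathione beads | Also added: FITC-arrestin peptide, 50 nM | Times: 12 min plus 1 h, RT | Signal: Bead flow cytometry, FITC channel | Buffer or medium: PBS with 0.05% Tween 20 and 0.1% BSA | Read-out basis: Percent drop in bead-associated FITC signal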
MEKK2wt confirm: modulators of MEK5 binding to wildtype MEKK2, confirmation, biochemical, single concentration, multiplex bead flow cytometry | shares compounds with MEKK3 PB1 HTS | Alexa488-MEK5 binding to MEKK2 WT; actives lie on both sides | actives 2.4% (n = 5,900) | binding response (% of control), % at 10 µM; in the data active means binding response below about 16% or above about 210%; inactive means in between
MEKK2mut confirm: mutant MEKK2 PB1-MEK5 binding signal retest – biochemical, single concentration, multiplex bead flow cytometry, confirmation | percent response, % at 10 µM | actives 2% (n = 5,900) | AID 1893, 2009 | shares compounds with MEKK3 PB1 HTS | Alexa488-MEK5 binding to MEKK2 mutant; in the data active means percent response mostly above about 71%, no sharp cut-off; inactive means mostly below about 38%;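 further: higher means compound restores mutant binding toward wildtype level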
MEKK3-MEK5 inh: MEKK3 wild-type PB1 binding to MEK5, inhibitors, confirmation, biochemical, bead multiplex flow cytometry, single concentration, wildtype; AID 1894, 2009; binding response (% of control), % at 10 µM; shares compounds with MEKK3 PB1 HTS; actives 1.8% (n = 5,900); Alexa488-MEK5 binding to MEKK3; stronger effect = lower value;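 active means binding response below 72% of control, or above a set upper limit, though filed actives all read lower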;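 further: 100% = DMSO only wells and 0% = binding blocked by excess unlabeled MEK5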
Active calls of the source: *; nt = no result shown; [ ] = remark or other dose. Hits are enriched below; roughly 2.3% of the tested compounds scored in any of these assays.

SMILES | MEKK2 WT-MEK5 | MEKK2 mut-MEK5 | MEKK3 PB1 HTS | Arr AP2 block | MEKK2wt confirm | MEKK2mut confirm | MEKK3-MEK5 inh
CCN(CC)S(=O)(=O)c1ccc(NC(=O)c2cccc3c2C(=O)N(CCOC)C3)cc1 | 108.0 | 0.0 | 132.0* | -20.7 | 102.0 | -5.0 | 101.0
Cc1cccc(Cn2cc(/C=C/[N+](=O)[O-])c3ccccc32)c1 | 57.0*[inhibitor] | -11.0 | 86.0 | -0.6 | 90.0 | -7.0 | 100.0
COc1ccc(CNC(=O)CCSCc2ccccc2Cl)c(OC)c1 | 107.0 | 0.0 | 126.0 | 12.8 | nt | nt | nt
O=C(N/N=C\c1ccc(-c2ccc([N+](=O)[O-])cc2)o1)c1ccc2c(c1)OCO2 | 108.0 | 2.0 | 142.0* | 6.3 | 96.0 | -1.0 | 99.0
CCNc1nc(Oc2ccc(C(=O)OCC)cc2)nc(N2CCOCC2)n1 | 117.0 | 1.0 | 135.0* | nt | 98.0 | -1.0 | 101.0
CNC(=O)N(O)C1N(/N=C/c2c(F)cccc2Cl)C(=S)SC1(C)C (configuration not stated) | 105.0 | 1.0 | 103.0 | 7.4 | nt | nt | nt
CC1(C)CC(=O)c2c(O)cc(OCc3ccc(Br)cc3)cc2O1 | 104.0 | 2.0 | 101.0 | -0.3 | nt | nt | nt
O=C1NCCCC1C(=O)N1CCN(C(c2ccccc2)c2ccccc2)CC1 (configuration not stated) | 98.0 | -9.0 | 82.0*[inhibitor] | -8.1 | 103.0 | 7.0 | 108.0
COc1cc(OC)cc(C(=O)Nc2cc(-c3cn4cccnc4n3)ccc2C)c1 | 103.0 | 1.0 | 103.0 | -32.5 | nt | nt | nt
CC1=CC(C)(C)C(C(=O)O)C(C(=O)O)C1 (configuration not stated) | 136.0* | 10.0 | 141.0* | 4.0 | 112.0 | 19.0 | 88.0
Cc1c(C(=O)Nc2ccc(-c3nnc4n3CCCCC4)cc2)oc2ccc(Br)cc12 | 1.0*[inhibitor] | 4.0 | 96.0 | -7.3 | 133.0 | 13.0 | 98.0
O=C(NCc1ccccc1)C(c1ccco1)N(C(=O)c1cnccn1)c1ccc(F)cc1 (configuration not stated) | nt | nt | nt | -7.2 | nt | nt | nt
CC(=O)Nc1cccc(-c2csc(NCc3ccccc3)n2)c1 | 105.0 | 5.0 | 101.0 | 38.6 | nt | nt | nt
CS(=O)(=O)N1CCN(c2ccc([N+](=O)[O-])cc2F)CC1 | 79.0 | -16.0 | 75.0*[inhibitor] | 31.9 | 101.0 | 13.0 | 104.0
CC(=O)NCc1ccc(S(=O)(=O)N/N=C/c2ccccc2)cc1 | 101.0 | -1.0 | 106.0 | nt | nt | nt | nt
Cc1ccc(C)c(NC(=O)CCC(=O)N2CCOc3ccccc32)c1 | 96.0 | 2.0 | 101.0 | 0.5 | nt | nt | nt
CCOC(=O)C1CCN(C(=O)c2cc(S(=O)(=O)N3CCOCC3)c(Cl)cc2Cl)CC1 | 92.0 | -4.0 | 82.0*[inhibitor] | -0.6 | 107.0 | 3.0 | 104.0
CC1=CC(C)(C)NC(=S)N1c1cccc(Cl)c1 | nt | nt | nt | 3.0 | nt | nt | nt
OCCN1CCN(CCCN2c3ccccc3Sc3ccc(Cl)cc32)CC1 | 160.0* | 10.0 | 79.0 | 16.2 | 141.0 | 27.0 | 105.0
C/C(CC(=O)Nc1ccccn1)=N\NC(=O)c1ccncc1 | 90.0 | -4.0 | 93.0 | nt | nt | nt | nt
N#Cc1ccc(/C=N/NC(=O)c2ccccc2F)cc1 | 140.0* | 47.0 | 115.0 | 6.0 | 101.0 | -1.0 | 102.0
Cc1ccc2[nH]c3c(=O)n(N)c(C)nc3c2c1 | 92.0 | 0.0 | 101.0 | -13.7 | nt | nt | nt
O=C(CN1C(=O)NC2(CCc3ccccc32)C1=O)Nc1ccc(Br)cc1F (configuration not stated) | nt | nt | nt | 3.6 | nt | nt | nt
Cc1ccc2c(c1)C(=NC1CCCCC1)c1cc3ccccc3nc1-2 | 101.0 | 1.0 | 67.0*[inhibitor] | 2.1 | 107.0 | 7.0 | 105.0
CCN(C(=O)c1cc2c(=O)[nH]c3ccc(C)cc3c2s1)c1ccc(F)cc1 | 113.0 | 25.0 | 129.0* | 12.1 | 95.0 | -2.0 | 95.0
SMILES | MEKK2 WT-MEK5 | MEKK2 mut-MEK5 | MEKK3 PB1 HTS | Arr AP2 block | MEKK2wt confirm | MEKK2mut confirm | MEKK3-MEK5 inh
O=C(Nc1ccc(F)cc1)Nc1cccnc1 | 98.0 | 1.0 | 100.0 | 1.1 | nt | nt | nt
c1ccc(-c2nnc(C3CC(c4ccncc4)=NO3)o2)cc1 (configuration not stated) | 101.0 | 1.0 | 105.0 | 7.3 | nt | nt | nt
O=C(N/N=C/c1ccc([N+](=O)[O-])o1)c1ccc2c(c1)OCO2 | 99.0 | 1.0 | 101.0 | 24.1 | nt | nt | nt
Cc1ccc(C(=O)NCCN2C3=NC[C@@H](Cc4ccccc4)N3C[C@H]2Cc2ccc(O)cc2)cc1Br | 185.0* | 52.0* | 107.0 | -6.9 | 200.0 | 56.0 | 113.0
CCCCC(=O)NCCNc1nc2c(c(=O)n(C)c(=O)n2C)n1Cc1ccccc1 | 2.0*[inhibitor] | -14.0 | 2.0*[inhibitor] | 15.6 | 109.0 | 5.0 | 104.0
COC(=O)c1ccc(S(=O)(=O)N2Cc3ccccc3C2)cc1 | 117.0 | 1.0 | 135.0* | -12.9 | 101.0 | 8.0 | 102.0
Cc1nnsc1-c1nnc(SCC(=O)c2ccccc2)n1C1CC1 | 98.0 | -2.0 | 98.0 | -7.8 | nt | nt | nt
CC[n+]1c(/C=C/N(C)c2ccccc2)n(-c2ccccc2)c2ccc(-c3nc4ccccc4s3)cc21 | 328.0* | 140.0* | 112.0 | -13.4 | 262.0* | 117.0* | 115.0
Clc1ccccc1CO/N=C1\CCCc2nonc21 | 96.0 | -3.0 | 95.0 | 23.8 | nt | nt | nt
O=C(NC1CCN(Cc2ccccc2)CC1)c1ccccc1OCc1ccccc1Cl | 115.0 | 17.0 | 103.0 | 0.7 | nt | nt | nt
c1ccc(-n2ncc3c(NCCN4CCOCC4)ncnc32)cc1 | 92.0 | -6.0 | 93.0 | 16.8 | nt | nt | nt
CC(=NNC(=O)c1cc(C)nc2ccccc12)c1ccc(N2CCOCC2)cc1 | nt | nt | nt | -2.1 | nt | nt | nt
O=C(O)c1[nH]c2ccccc2c1CC(=O)N1CCN(c2ccccc2)CC1 | 112.0 | 3.0 | 132.0* | 30.6 | 103.0 | 4.0 | 104.0
CC(=O)c1cc2c(cc1NS(=O)(=O)c1ccccc1)OCO2 | 97.0 | 0.0 | 104.0 | 3.7 | nt | nt | nt
Cc1ccc(-c2nc3ccccc3c(=O)n2NC(=O)c2cccs2)cc1 | 104.0 | 1.0 | 129.0* | 34.1 | 99.0 | 0.0 | 101.0
CCc1ccc(OCC(=O)Oc2ccc([N+](=O)[O-])cc2)cc1 | 50.0*[inhibitor] | -15.0 | 39.0*[inhibitor] | 9.8 | 110.0 | 12.0 | 105.0
CN(C)c1ccc(C2N(c3ccc(Cl)cc3)C(=O)C3CCCN32)cc1 (configuration not stated) | 84.0 | -7.0 | 78.0 | -0.5 | nt | nt | nt
O=C1/C(=C\c2ccc(O)c(O)c2)N=C2CCCCCN12 | 97.0 | -11.0 | 97.0 | 37.9 | nt | nt | nt
